Measured values published in ChEMBL document CHEMBL1134616, “Novel 7-oxyiminomethyl derivatives of camptothecin with potent in vitro and in vivo antitumor activity” (J Med Chem, 2001).

How the values were obtained:
[1] = Complete response in mice with lung carcinoma LX-1 at a oral dose of 3 mg/kg; type: functional, Mus musculus
Summary of the method: (§1)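 Nude athymic CD1 mice, 8–10 weeks old, carrying serially passaged human lung tumor fragments implanted s.c. in both flanks. Oral dosing in 10 mL/kg on a q4dx4 schedule, begun once tumors were visible but not yet measurable. Complete response means no detectable tumor for at least 10 days after the end of treatment.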

[2] = Percentage inhibition of tumor volume in treated versus control mice against human Non-Small-Cell tumor xenograft at a oral dose of 4 mg/kg; type: functional; conditions: Mus musculus
Summary of the method: (§2)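 Nude athymic CD1 mice, 8–10 weeks old, with human lung tumor fragments implanted s.c. in both flanks. Oral dosing in 10 mL/kg, q4dx4, started when tumors were visible but not measurable. Tumor volume = d²×D/2 from caliper diameters. Percent inhibition of treated versus control volume taken 7–10 days after the last dose. Volumes compared by Student's t test, P<0.05.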

NCI-H460 [3] = assay: Percentage of body weight loss in CD1 mice with human Non-Small-Cell tumor at a oral dose of 2 mg/kg; type: functional
Summary of the method: (§3)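 Nude athymic CD1 mice, 8–10 weeks old, bearing s.c. human lung tumor xenografts in both flanks. Given oral drug in 10 mL/kg on a q4dx4 schedule, beginning when tumors were visible but not measurable. Read-out is percent body weight loss after drug treatment.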

[4] = Log 10 cell kill induced by treatment in mice with lung carcinoma LX-1 at a oral dose of 3 mg/kg; type: functional, Mus musculus
Summary of the method: (§4)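 Nude athymic CD1 mice, 8–10 weeks, carrying s.c. human lung tumor fragments in both flanks. Given per os on a q4dx4 schedule at 10 mL/kg, starting when tumors were visible but not measurable. Volume = d²×D/2. Log10 cell kill = T−C/3.32 × tumor doubling time, where T and C are the days for treated and control tumors to reach a mean volume of 1000 mm³.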

NCI-H460 [5] = assay: Log 10 cell kill induced by treatment iin CD1 mice with human Non-Small-Cell tumor at a oral dose of 1 mg/kg; type: functional; summary of the method: as §4
NCI-H460 [6] = assay: Percentage inhibition of tumor volume in treated versus control mice against human Non-Small-Cell tumor xenograft at a oral dose of 3 mg/kg; type: functional; conditions: Mus musculus; summary of the method: as §2
[7] = Percentage inhibition of tumor volume mice with lung carcinoma LX-1 at a oral dose of 3 mg/kg; type: functional; conditions: Mus musculus; summary of the method: as §2
NCI-H460 [8] = assay: Percentage of body weight loss in CD1 mice with human Non-Small-Cell tumor at a oral dose of 4 mg/kg
NCI-H460 [9] = assay: No. of dead mice/ total No. of mice in CD1 mice with human Non-Small-Cell tumor at a oral dose of 1 mg/kg; type: ADME, organism-based; design: dose 1 mg/kg, route oral; conditions: in vivo
Summary of the method: (§5)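 Human lung tumor s.c. xenografts (fragments, both flanks) in nude athymic CD1 mice aged 8–10 weeks. Oral q4dx4 dosing at 10 mL/kg, begun when tumors were visible but not measurable. Toxicity is recorded as the number of dead mice over the total number of treated mice.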

NCI-H460 [10] = assay: Log 10 cell kill induced by treatment in CD1 mice with human Non-Small-Cell tumor at a oral dose of 2 mg/kg; type: functional; summary of the method: as §4
[11] = Cytotoxicity against human non-small-cell lung carcinoma cell line H460 (NSCLC-H460); type: functional, cell-based
Summary of the method: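 Logarithmically growing cells were seeded in duplicate, exposed to drug for 1 h starting 24 h after seeding, and counted by Coulter counter 72 h after exposure. Drug was dissolved in DMSO before dilution. The IC50 is the concentration giving a 50% decrease in growth relative to untreated control.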

NCI-H460 [12] = assay: Percentage inhibition of tumor volume in treated versus control mice against human Non-Small-Cell tumor xenograft at a oral dose of 2 mg/kg; type: functional; conditions: Mus musculus; summary of the method: as §2
NCI-H460 [13] = assay: Percentage inhibition of tumor volume in treated versus control mice against human Non-Small-Cell tumor xenograft at a oral dose of 1 mg/kg; type: functional; conditions: Mus musculus; summary of the method: as §2
[14] = Percentage of body weight loss in CD1 mice with human Non-Small-Cell tumor at a oral dose of 4 mg/kg; type: functional, Mus musculus; summary of the method: as §3
NCI-H460 [15] = assay: No. of dead mice/ total No. of mice with human Non-Small-Cell tumor at a oral dose of 3 mg/kg; type: ADME, organism-based; design: dose 3 mg/kg, route oral; conditions: in vivo; summary of the method: as §5
[16] = Percentage of body weight loss in mice with lung carcinoma LX-1 at a oral dose of 3 mg/kg; type: functional, Mus musculus; summary of the method: as §3
NCI-H460 [17] = assay: Complete response in CD1 mice with human Non-Small-Cell tumor at a oral dose of 2 mg/kg; type: functional; summary of the method: as §1
NCI-H460 [18] = assay: Percentage of body weight loss in CD1 mice with human Non-Small-Cell tumor at a oral dose of 1 mg/kg; type: functional; summary of the method: as §3
NCI-H460 [19] = assay: Complete response in CD1 mice with human Non-Small-Cell tumor at a oral dose of 1 mg/kg; type: functional; summary of the method: as §1
[20] = Complete response in CD1 mice with human Non-Small-Cell tumor at a oral dose of 4 mg/kg; type: functional, Mus musculus; summary of the method: as §1
NCI-H460 [21] = assay: Complete response in CD1 mice with human Non-Small-Cell tumor at a oral dose of 3 mg/kg; type: functional; summary of the method: as §1
NCI-H460 [22] = assay: No. of dead mice/ total No. of mice with human Non-Small-Cell tumor at a oral dose of 2 mg/kg; type: ADME, organism-based; design: dose 2 mg/kg, route oral; conditions: in vivo; summary of the method: as §5
[23] = Log 10 cell kill induced by treatment in CD1 mice with human Non-Small-Cell tumor at a oral dose of 2 mg/kg
[24] = No. of dead mice/ total No. of mice in mice with lung carcinoma LX-1 at a oral dose of 3 mg/kg; type: ADME, organism-based; design: dose 3 mg/kg, route oral; conditions: mouse, in vivo; summary of the method: as §5
NCI-H460 [25] = assay: Log 10 cell kill induced by treatment in CD1 mice with human Non-Small-Cell tumor at a oral dose of 3 mg/kg; type: functional; summary of the method: as §4
NCI-H460 [26] = assay: Complete response in CD1 mice with human Non-Small-Cell tumor at a oral dose of 15 mg/kg after treatment with compound; type: functional
Summary of the method: (§6)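 Nude athymic CD1 mice, 8–10 weeks old, bearing s.c. human lung tumor xenografts (tumor fragments implanted in both flanks). Oral dosing on a q4dx4 schedule at 10 mL/kg, starting when tumors were visible but not measurable. A complete response was scored as no evidence of tumor for at least 10 days after the end of treatment.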

[27] = Complete response in mice bearing lung carcinoma LX-1 at a oral dose of 15 mg/kg; type: functional, Mus musculus; summary of the method: as §1
NCI-H460 [28] = assay: Percentage of body weight loss in CD1 mice with human Non-Small-Cell tumor xenograft at a oral dose of 5 mg/kg; type: functional; summary of the method: as §3
[29] = Percentage of body weight loss CD1 mice with human Non-Small-Cell tumor xenograft at a oral dose of 9 mg/kg; type: functional; conditions: dose 15 mg/kg, in the assay text read “oral dose of 15 mg/kg” for “oral dose of 9 mg/kg”; summary of the method: as §3
NCI-H460 [30] = assay: Log 10 cell kill induced in mice with human Non-Small-Cell tumor xenograft at a oral dose of 5 mg/kg; type: functional; summary of the method: as §4
[31] = Percentage of body weight loss in mice bearing lung carcinoma LX-1 at a oral dose of 15 mg/kg; type: functional, Mus musculus; summary of the method: as §3
NCI-H460 [32] = assay: Percentage of body weight loss of CD1 mice after treatment with compound; type: functional, Homo sapiens; summary of the method: as §3
NCI-H460 [33] = assay: Percentage inhibition of tumor volume in treated versus control mice against human Non-Small-Cell tumor xenograft at a oral dose of 9 mg/kg; type: functional; conditions: Mus musculus; summary of the method: as §2
Homo sapiens = assay: Percentage inhibition of tumor volume in treated versus control mice against human Non-Small-Cell tumor xenograft at a oral dose of 5 mg/kg; type: functional; summary of the method: as §2
[34] = Percentage inhibition of tumor volume in treated versus control mice bearing lung carcinoma LX-1 at a oral dose of 15 mg/kg; type: functional; conditions: Mus musculus; summary of the method: as §2
NCI-H460 [35] = assay: No. of dead mice/ total no of mice with human Non-Small-Cell tumor xenograft at a oral dose of 5 mg/kg; type: ADME, organism-based; design: dose 5 mg/kg, route oral; conditions: in vivo; summary of the method: as §5
NCI-H460 [36] = assay: Complete response in CD1 mice with human Non-Small-Cell tumor xenograft at a oral dose of 9 mg/kg; type: functional; summary of the method: as §1
NCI-H460 [37] = assay: Complete response in CD1 mice with human Non-Small-Cell tumor at a oral dose of 9 mg/kg after treatment with compound; type: functional; summary of the method: as §6
[38] = (§7) No. of dead mice/ total No. of mice with human Non-Small-Cell tumor xenograft at a oral dose of 9 mg/kg; type: ADME, organism-based; design: dose 9 mg/kg, route oral; conditions: in vivo; summary of the method: as §5
NCI-H460 [39] = assay: as §7; type: ADME, organism-based; design: dose 9 mg/kg, route oral; conditions: in vivo; summary of the method: as §5
[40] = No. of dead mice/ total No. of mice bearing lung carcinoma LX-1 at a oral dose of 15 mg/kg; type: ADME, organism-based; design: dose 15 mg/kg, route oral; conditions: mouse, in vivo; summary of the method: as §5
NCI-H460 [41] = assay: Complete response in CD1 mice with human Non-Small-Cell tumor at a oral dose of 5 mg/kg after treatment with compound; type: functional; summary of the method: as §1
NCI-H460 [42] = assay: Complete response CD1 mice with human Non-Small-Cell tumor xenograft at a oral dose of 15 mg/kg; type: functional; summary of the method: as §1
NCI-H460 [43] = assay: Percentage inhibition of tumor volume in treated versus control mice against human Non-Small-Cell tumor xenograft at a oral dose of 15 mg/kg; type: functional; conditions: Mus musculus; summary of the method: as §2
[44] = Log 10 cell kill induced in mice bearing lung carcinoma LX-1 at a oral dose of 15 mg/kg; type: functional, Mus musculus; summary of the method: as §4

## CC[C@@]1(O)C(=O)OCc2c1cc1n(c2=O)Cc2c-1nc1ccccc1c2/C=N/OC(C)(C)C [GIMATECAN]
[1]
  CR: 8
[2]
  inhibition in vivo at 4 mg/kg: 99%
NCI-H460 [3]
  BWL: 1%
[4]
  LCK: 5.3
NCI-H460 [5]
  LCK: 1.4
NCI-H460 [6]
  inhibition in vivo at 3 mg/kg: 100%
[7]
  inhibition in vivo at 3 mg/kg: 100%
NCI-H460 [8]
  BWL: 23%
NCI-H460 [9]
  Toxicity: 0
NCI-H460 [10]
  LCK: 2.4
[11]
  IC50: 15 nM
NCI-H460 [12]
  inhibition in vivo at 2 mg/kg: 99%
NCI-H460 [13]
  inhibition in vivo at 1 mg/kg: 90%
[14]
  BWL: 5%
NCI-H460 [15]
  Toxicity: 2
[16]
  BWL: 11%
NCI-H460 [17]
  CR: 5
NCI-H460 [18]
  BWL: 0%
NCI-H460 [19]
  CR: 0
[20]
  CR: 4
NCI-H460 [21]
  CR: 8
NCI-H460 [22]
  Toxicity: 0
[23]
  LCK: 2.4
[24]
  Toxicity: 0
NCI-H460 [25]
  LCK: 2.5

## CC[C@@]1(O)C(=O)OCc2c1cc1n(c2=O)Cc2cc3c(CN(C)C)c(O)ccc3nc2-1 [TOPOTECAN]
NCI-H460 [26]
  LCK: 2.1
[27]
  CR: 4
NCI-H460 [28]
  BWL: 0%
[11]
  IC50: 1380 nM
[29]
  BWL: 8%
NCI-H460 [30]
  LCK: 1.3
[31]
  BWL: 6%
NCI-H460 [32]
  BWL: 0%
NCI-H460 [33]
  inhibition in vivo at 9 mg/kg: 91%
Homo sapiens
  inhibition in vivo at 5 mg/kg: 80%
[34]
  inhibition in vivo at 15 mg/kg: 99%
NCI-H460 [35]
  Toxicity: 0
NCI-H460 [36]
  CR: 0
NCI-H460 [37]
  LCK: 1.7
[38]
  Toxicity: 0
NCI-H460 [39]
  Toxicity: 0
[40]
  Toxicity: 0
NCI-H460 [41]
  CR: 0
NCI-H460 [42]
  CR: 0
NCI-H460 [43]
  inhibition in vivo at 15 mg/kg: 98%
[44]
  LCK: 3.7
